Source: ChEMBL document CHEMBL4673255, “Acylated 1H-1,2,4-Triazol-5-amines Targeting Human Coagulation Factor XIIa and Thrombin: Conventional and Microscale Synthesis, Anticoagulant Properties, and Mechanism of Action” (J Med Chem, 2020)

Columns and labels:
Blood [1] = experiment: Anticoagulant activity in human blood assessed as concentration required to double the activated partial thromboplastin time incubated for 1 min followed by aPTT reagent based assay; format: functional
Outline: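 Compounds were tested at 300 µM, and the increase was expressed relative to DMSO. The doubling concentration (EC2×) is the concentration prolonging aPTT twofold. At least triplicate, mean ± SD.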

[2] = biological target: Urokinase-type plasminogen activator (Homo sapiens, UniProt P00749); experiment: Inhibition of human uPA using Tos-Gly-Pro-Arg-AMC as fluorogenic substrate measured at 1 min interval for 1 hr by fluorometric assay
Plasma [3] = experiment: (§1) Anticoagulant activity in human platelet-rich plasma assessed as reduction in TF-induced thrombin generation by measuring half life of clotting time at 100 uM preincubated for 15 mins followed by TF addition by Z-Gly-Gly-Arg-AMC substrate based calibrated automated thrombography (Rvb= 3 +/- 0.5 min); format: functional, cell-free
Outline: (§2)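 Tissue-factor-triggered homogeneous thrombin generation followed by fluorogenic substrate cleavage. Read-outs: clotting time (T1/2), peak amplitude (Amax, AU/L), time to peak (Tmax) and ETP (AU·min/L). DMSO and buffer served as controls. n = 3, mean ± SD.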

Monoglyceride lipase = biological target: T1, Monoglyceride lipase (Homo sapiens, UniProt Q99685); experiment: Inhibition of human recombinant MAGL using 1,3-dihydroxypropan-2-yl 4-pyren-1-ylbutanoate as substrate measured after 45 mins by reverse-phase HPLC-based fluorescence assay
T1 sequence (Q99685 whole entry): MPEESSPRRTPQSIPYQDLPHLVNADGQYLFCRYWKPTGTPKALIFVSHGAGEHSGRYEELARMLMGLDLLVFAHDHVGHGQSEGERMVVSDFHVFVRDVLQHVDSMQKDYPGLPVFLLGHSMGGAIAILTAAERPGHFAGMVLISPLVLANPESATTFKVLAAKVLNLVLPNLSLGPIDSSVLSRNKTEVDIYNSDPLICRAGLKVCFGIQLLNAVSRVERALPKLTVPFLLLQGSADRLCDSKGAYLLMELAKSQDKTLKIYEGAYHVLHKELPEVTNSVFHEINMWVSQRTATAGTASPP

Plasma [4] = experiment: as §1, with “amplitude” for “half life”, “thrombin peak” for “clotting time”, “(reference value: 63” for “(Rvb= 3”, “3.7 AU/L)” for “0.5 min)”; format: functional; settings: 0.25 h; outline: as §2
Coagulation factor XI = Coagulation factor XI (Homo sapiens, UniProt P03951); experiment: Inhibition of human coagulation factor XIA using Mes-dArg-Pro-Arg-AMC as fluorogenic substrate measured at 1 min interval for 1 hr by fluorometric assay
Sequence of Coagulation factor XI (P03951 19-387 limits assumed): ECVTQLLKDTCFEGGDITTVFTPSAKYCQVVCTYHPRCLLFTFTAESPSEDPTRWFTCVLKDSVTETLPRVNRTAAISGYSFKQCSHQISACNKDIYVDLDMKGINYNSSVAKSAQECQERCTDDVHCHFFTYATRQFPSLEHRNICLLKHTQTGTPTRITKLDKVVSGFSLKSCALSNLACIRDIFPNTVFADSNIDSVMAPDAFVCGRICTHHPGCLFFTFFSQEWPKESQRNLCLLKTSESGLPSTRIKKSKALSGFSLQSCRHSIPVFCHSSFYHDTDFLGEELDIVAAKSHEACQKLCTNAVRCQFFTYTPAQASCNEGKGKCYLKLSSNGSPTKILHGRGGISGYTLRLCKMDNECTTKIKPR
Sequence of Coagulation factor XI (P03951 388-625 limits assumed): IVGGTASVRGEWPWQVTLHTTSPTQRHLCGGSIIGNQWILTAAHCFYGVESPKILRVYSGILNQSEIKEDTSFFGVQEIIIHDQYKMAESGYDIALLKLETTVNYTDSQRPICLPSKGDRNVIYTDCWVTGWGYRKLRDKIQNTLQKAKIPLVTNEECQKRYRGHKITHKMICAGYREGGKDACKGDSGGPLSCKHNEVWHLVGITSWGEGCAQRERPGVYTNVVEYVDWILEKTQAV

Plasma [5] = experiment: as §1, with “Tmax” for “half life”, “(reference value: 8.1” for “(Rvb= 3”, “0.6” for “0.5”; format: functional, cell-free; outline: as §2
Coagulation factor XII = biological target: T2, Coagulation factor XII (Homo sapiens, UniProt P00748); experiment: Inhibition of human coagulation factor XIIA using Boc-Gln-Gly-Arg-AMC as fluorogenic substrate measured at 1 min interval for 1 hr by fluorometric assay
T2 sequence (P00748 whole entry): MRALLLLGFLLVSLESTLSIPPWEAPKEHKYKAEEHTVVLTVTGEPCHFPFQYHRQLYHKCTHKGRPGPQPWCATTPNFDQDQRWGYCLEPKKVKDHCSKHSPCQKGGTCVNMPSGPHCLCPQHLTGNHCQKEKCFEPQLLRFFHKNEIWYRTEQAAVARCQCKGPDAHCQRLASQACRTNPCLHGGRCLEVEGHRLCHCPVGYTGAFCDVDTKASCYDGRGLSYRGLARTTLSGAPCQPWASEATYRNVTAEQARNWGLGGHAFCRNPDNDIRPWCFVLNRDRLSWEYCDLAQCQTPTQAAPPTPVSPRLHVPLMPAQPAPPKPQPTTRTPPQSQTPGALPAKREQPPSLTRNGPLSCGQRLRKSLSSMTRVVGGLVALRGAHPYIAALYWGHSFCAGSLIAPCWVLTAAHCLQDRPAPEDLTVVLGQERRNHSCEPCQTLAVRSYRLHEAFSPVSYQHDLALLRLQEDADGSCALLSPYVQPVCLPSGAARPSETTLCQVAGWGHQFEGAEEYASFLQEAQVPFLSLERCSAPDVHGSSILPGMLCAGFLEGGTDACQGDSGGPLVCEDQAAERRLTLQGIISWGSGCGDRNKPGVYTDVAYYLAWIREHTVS

Prothrombin [6] = biological target: T3, Prothrombin (Homo sapiens, UniProt P00734); experiment: Inhibition of human coagulation factor alpha-thrombin using Boc-Val-Pro-Arg-AMC as fluorogenic substrate measured at 1 min interval for 1 hr by fluorometric assay
Prothrombin [7] = biological target: T3, Prothrombin; experiment: Inhibition of human coagulation factor thrombin using Boc-Val-Pro-Arg-AMC as fluorogenic substrate at 100 nM measured at 1 min interval for 1 hr by fluorometric assay relative to control
Outline: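 Screening of crude microscale amide-coupling products. Conversion was measured by 1H NMR and product content normalised to 76 µmol/L in DMSO, then tested at 1 µM and 100 nM in the fluorogenic FXIIa or thrombin assay. A 0-conversion reaction served as blank. Percent inhibition is from triplicates.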

Blood [8] = experiment: Effect on blood coagulation in human blood assessed as increase in prothrombin time at 300 uM incubated for 3 mins followed by CaCl2 addition by PT reagent based assay relative to control; format: ADME, tissue-based; settings: 0.05 h
Outline: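 Clotting was started with PT reagent already containing CaCl2, prewarmed to 37 °C, and clotting time was recorded. Increase is given relative to DMSO; at least triplicate, mean ± SD.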

Plasma kallikrein = Plasma kallikrein (Homo sapiens, UniProt P03952); experiment: Inhibition of human kallikrein using Mes-dArg-Pro-Arg-AMC as fluorogenic substrate measured at 1 min interval for 1 hr by fluorometric assay
Sequence of Plasma kallikrein (P03952 20-390 limits assumed): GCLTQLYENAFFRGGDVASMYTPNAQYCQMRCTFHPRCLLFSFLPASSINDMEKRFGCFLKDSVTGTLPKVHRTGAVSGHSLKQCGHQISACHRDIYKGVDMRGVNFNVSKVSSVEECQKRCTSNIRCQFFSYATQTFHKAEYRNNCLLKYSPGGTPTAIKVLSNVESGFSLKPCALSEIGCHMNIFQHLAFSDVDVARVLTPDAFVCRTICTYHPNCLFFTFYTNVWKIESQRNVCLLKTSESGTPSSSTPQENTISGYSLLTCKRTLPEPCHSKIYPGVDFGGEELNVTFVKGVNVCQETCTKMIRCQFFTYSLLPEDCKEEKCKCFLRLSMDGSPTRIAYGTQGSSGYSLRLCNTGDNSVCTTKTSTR
Sequence of Plasma kallikrein (P03952 391-638 limits assumed): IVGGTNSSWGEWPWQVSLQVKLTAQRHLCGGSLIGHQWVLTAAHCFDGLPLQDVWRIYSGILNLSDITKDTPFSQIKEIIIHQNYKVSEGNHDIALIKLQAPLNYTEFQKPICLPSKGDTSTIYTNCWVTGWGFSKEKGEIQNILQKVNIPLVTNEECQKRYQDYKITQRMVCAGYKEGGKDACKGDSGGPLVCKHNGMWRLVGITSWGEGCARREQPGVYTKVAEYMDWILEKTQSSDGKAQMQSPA

[9] = biological target: T4, Fatty-acid amide hydrolase 1 (Rattus norvegicus, UniProt P97612); experiment: Inhibition of FAAH in rat brain membrane using N-(2-hydroxyethyl)-4-pyren-1-ylbutanamide as substrate measured after 60 mins by reverse-phase HPLC-based fluorescence assay; format: cell membranes
T4 sequence (P97612 whole entry): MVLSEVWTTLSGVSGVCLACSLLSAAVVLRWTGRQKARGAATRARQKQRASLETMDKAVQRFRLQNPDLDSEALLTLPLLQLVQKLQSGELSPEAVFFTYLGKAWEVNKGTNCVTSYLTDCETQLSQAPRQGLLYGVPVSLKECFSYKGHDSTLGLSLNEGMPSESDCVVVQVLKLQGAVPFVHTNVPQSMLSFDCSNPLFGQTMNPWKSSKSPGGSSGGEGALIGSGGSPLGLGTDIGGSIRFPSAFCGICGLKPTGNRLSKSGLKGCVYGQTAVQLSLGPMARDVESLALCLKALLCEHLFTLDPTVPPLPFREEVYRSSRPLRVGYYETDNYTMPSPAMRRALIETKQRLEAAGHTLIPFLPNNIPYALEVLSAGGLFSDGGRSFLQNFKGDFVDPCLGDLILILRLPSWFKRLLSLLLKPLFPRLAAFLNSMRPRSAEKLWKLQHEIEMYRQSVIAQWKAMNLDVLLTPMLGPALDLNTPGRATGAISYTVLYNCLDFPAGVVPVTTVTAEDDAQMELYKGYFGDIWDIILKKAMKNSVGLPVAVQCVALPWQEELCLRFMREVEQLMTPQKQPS

Row | IC50 [2] | IC50 (Monoglyceride lipase) | IC50 (Coagulation factor XI) | IC50 (Coagulation factor XII) | IC50 (Prothrombin [6]) | inhibition (Prothrombin [7]) | Activity (Blood [8]) | IC50 (Plasma kallikrein) | IC50 [9] | Structure (SMILES) | 2aPTT (Blood [1]) | T1/2 (Plasma [3]) | Activity (Plasma [4]) | Tmax (Plasma [5])
1 | > 5 µM | > 5 µM | > 5 µM | 0.029 µM | 0.375 µM | 13% | 14% | > 5 µM | > 5 µM | Nc1nc(-c2ccccn2)nn1C(=O)c1cccc2ccccc12 | 236 µM | 2.7 min | 53.3 AU/L | 7 min
2 | 6.76 µM | > 5 µM | > 5 µM | 0.138 µM | 0.027 µM | 55% | 575% | > 5 µM | > 5 µM | Nc1nc(-c2ccccn2)nn1C(=O)c1ccc2ccccc2c1 | 107 µM | 2.3 min | 175.5 AU/L | 8 min
